DENV2 CPE rescue: inhibitors of DENV2 cytopathic effect, primary screen, cell-based, plate reader, single concentration; DENV2-infected cells, cytopathic effect rescue; CPE inhibition, % at 9.99 µM; 350,000 compounds, 1.7% hits; AID 651640, 2012; in the data active = CPE inhibition above about 20%, passing the limit was not always enough; inconclusive = no clear call, values can overlap the other calls; tested in BHK-21 cells
E-sel inducer: E-selectin induction in HUVECs, primary screen, imaging, HUVEC, immunofluorescence imaging, single point; P16581; normalized: neutral wells 0, TNF-alpha wells 100; activation, % at 7.58 µM; 260,000 compounds, 0.37% hits;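 active = mean E-selectin-positive cell signal at least 10% of the positive control, reached in at least 60% of replicates, without over 20% cell loss; inconclusive = no rule given, readout overlaps actives, possibly toxicity-flagged; inactive = the rest, including those meeting only one limit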
Target sequence (P16581 whole entry, looked up): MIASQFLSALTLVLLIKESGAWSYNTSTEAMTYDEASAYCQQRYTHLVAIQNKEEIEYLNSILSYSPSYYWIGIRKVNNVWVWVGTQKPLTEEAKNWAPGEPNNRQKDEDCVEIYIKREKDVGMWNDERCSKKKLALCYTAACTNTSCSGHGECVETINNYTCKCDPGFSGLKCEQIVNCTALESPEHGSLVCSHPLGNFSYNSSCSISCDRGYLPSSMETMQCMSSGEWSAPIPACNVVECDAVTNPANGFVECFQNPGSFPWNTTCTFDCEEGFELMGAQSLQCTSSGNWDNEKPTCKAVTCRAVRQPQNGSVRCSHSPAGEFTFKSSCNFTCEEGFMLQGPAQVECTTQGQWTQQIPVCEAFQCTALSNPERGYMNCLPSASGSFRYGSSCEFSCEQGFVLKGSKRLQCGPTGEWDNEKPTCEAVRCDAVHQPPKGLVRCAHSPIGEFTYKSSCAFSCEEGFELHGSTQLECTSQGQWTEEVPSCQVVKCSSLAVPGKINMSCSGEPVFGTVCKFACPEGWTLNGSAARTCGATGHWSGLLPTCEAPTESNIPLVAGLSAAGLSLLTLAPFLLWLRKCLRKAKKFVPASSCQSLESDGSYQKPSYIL
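Read-out basis: % PE-positive cells; Test system: HUVEC primary endothelial cells; Technique: immunofluorescence imaging; Dosing: single-point compound dose.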
Statin myotox sup: suppressors of statin myotoxicity in C2C12 myotubes, primary screen, cell-based, single point, plate reader. AID 602340, 2012. rescue of ATP level, % at 7.49 µM. 330,000 compounds, 0.78% hits. C2C12 myotubes + simvastatin, ATP luminescence, 48 h; scaled: DMSO 0, geranylgeraniol control 100;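 active = mean ATP rescue above about 67%, or every replicate alone reaching that limit, limit read from the data, passing the limit was not always enough; inconclusive = no clear call, values can overlap the other calls; inactive = mean under the limit and some replicate under it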;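 note: myotubes were challenged with 10 µM simvastatin during compound exposure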
Of the large screens only hits and unclear results are named; the others gave an inactive call. Hits are enriched below; roughly 2.2% of the tested compounds scored in any of these assays.

CC(=O)N1[C@H](CO)[C@H](c2ccccc2)[C@H]1CN(C)C(=O)c1ccccc1F	none
COc1ccc(C2CC(=O)c3c(O)cc(O)cc3O2)cc1O (centres undefined)	DENV2 CPE rescue 23 (no result: E-sel inducer)
CC1CSc2nc3sc4c(c3c(=O)n21)CCCC4 (centres undefined)	Statin myotox sup 140.9 (no result: DENV2 CPE rescue, E-sel inducer)
CC(=O)NC[C@H]1[C@@H](c2ccc(-c3cccnc3)cc2)[C@H](CO)N1C(=O)C1CC1	DENV2 CPE rescue 28.2
COc1cc(/C(C#N)=C/c2ccccc2)c([N+](=O)[O-])cc1OC	Statin myotox sup 84.0 (no result: DENV2 CPE rescue, E-sel inducer)
COc1ccc(-c2noc(CCCOc3ccc(Cl)cc3Cl)n2)cc1	Statin myotox sup 109.1 (no result: DENV2 CPE rescue, E-sel inducer)
COc1ccc(NC(=O)N[C@@H]2CC[C@@H](CCn3cc(-c4ccccc4)nn3)O[C@@H]2CO)cc1	none
Cc1ccc(CN(C(=O)c2ccco2)C(C(=O)NC2CCCC2)c2cccnc2)cc1 (centres undefined)	none
C[C@@H]1CN([C@@H](C)CO)C(=O)c2cccc(NC(=O)c3ccc(-c4nccs4)cc3)c2O[C@@H]1CN(C)Cc1ccc(Cl)c(Cl)c1	E-sel inducer 32.4 (no result: Statin myotox sup)
C[C@@H]1CCCCO[C@H](CN(C)C(=O)Nc2ccc(C(F)(F)F)cc2)[C@H](C)CN([C@@H](C)CO)C(=O)c2cc(NS(=O)(=O)c3cccs3)ccc2O1	DENV2 CPE rescue 37.3
CSc1ccccc1OCc1cc(C(=O)N2CCN(c3ccccc3)CC2C)no1 (centres undefined)	none
CC1CCCN(c2ccc([N+](=O)[O-])s2)C1 (centres undefined)	none (no result: E-sel inducer, Statin myotox sup)
CC(C)CC#Cc1cnc2c(c1)C(=O)N([C@@H](C)CO)C[C@H](C)[C@@H](CN(C)Cc1ccccc1F)O2	none
C[C@H](NC(=O)[C@H]1[C@H](CO)[C@H]2Cn3c(ccc(-c4ccccc4F)c3=O)[C@@H]1N2C)c1ccccc1	none
CCCNC(=O)C[C@@H]1CC[C@H]2[C@@H](COC[C@@H](O)CN2C(=O)Nc2ccc3c(c2)OCO3)O1	none
C[C@H]1CCCCO[C@H](CN(C)Cc2ccccc2)[C@@H](C)CN([C@@H](C)CO)C(=O)c2cc(NS(=O)(=O)c3ccc(F)cc3)ccc2O1	DENV2 CPE rescue 29 (no result: E-sel inducer, Statin myotox sup)
COc1ccc(S(=O)(=O)N(C)C[C@@H]2Oc3ccc(NC(=O)Nc4ccc5c(c4)OCO5)cc3CC(=O)N([C@H](C)CO)C[C@@H]2C)cc1	none
CC(C)NC(=O)N(C)C[C@@H]1OCCCC[C@H](C)Oc2ccc(NC(=O)c3ccccc3)cc2C(=O)N([C@@H](C)CO)C[C@@H]1C	none (no result: Statin myotox sup)
CCOC(=O)C1C(c2cc(OC)c(OC)c(OC)c2)NC(=S)NC1(O)C(F)(F)F (centres undefined)	Statin myotox sup 101 (no result: DENV2 CPE rescue, E-sel inducer)
C[C@H]1CN([C@@H](C)CO)C(=O)Cc2cc(NS(=O)(=O)c3cccs3)ccc2O[C@H]1CN(C)S(=O)(=O)c1ccc(Cl)cc1	none (no result: Statin myotox sup)
NCC[C@@H]1CC[C@@H](NC(=O)C2CC2)[C@@H](CO)O1	none (no result: Statin myotox sup)
COc1ccc(C(=O)NCC(=O)OCC(=O)N2CCC(C)CC2)cc1OC	none (no result: E-sel inducer, Statin myotox sup)
C[C@@H]1CN([C@H](C)CO)C(=O)Cc2cc(NC(=O)c3ccncc3)ccc2O[C@H]1CN(C)S(=O)(=O)c1ccccc1	none
C[C@@H]1CN([C@H](C)CO)C(=O)Cc2cc(NC(=O)C3CCCCC3)ccc2O[C@@H]1CN(C)Cc1ccc(Oc2ccccc2)cc1	none
C[C@@H]1CN([C@@H](C)CO)C(=O)c2cc(NS(=O)(=O)c3cn(C)cn3)ccc2O[C@@H](C)CCCCO[C@H]1CN(C)C(=O)c1ccncc1	none (no result: Statin myotox sup)
O=C(OCc1ccccc1)N1CCC2CC1c1cc(Cl)ccc12 (centres undefined)	none
O=C(C[C@H]1C[C@@H]2c3cc(NC(=O)CC4CC4)ccc3O[C@@H]2[C@H](CO)O1)NCc1cccc(F)c1	none
Cc1ccc(S(=O)(=O)N(C)C[C@@H]2OCCCC[C@@H](C)Oc3ccc(NS(=O)(=O)c4c(C)noc4C)cc3C(=O)N([C@@H](C)CO)C[C@@H]2C)cc1	none (no result: E-sel inducer, Statin myotox sup)
COCC(=O)Nc1ccc2c(c1)C(=O)N(C)C[C@@H](OC)[C@@H](C)CN(C(=O)c1ccccc1)[C@H](C)CO2	none
C[C@H](NC(=O)C[C@H]1CC[C@H]2[C@@H](COc3ccc(NC(=O)C4CCOCC4)cc3C(=O)N2C)O1)c1ccccc1	none
COc1ccc(C2C(C(=O)Nc3ccc(F)cc3)=C(C)Nc3nc(CCCO)nn32)cc1 (centres undefined)	DENV2 CPE rescue 29 (no result: E-sel inducer)
COc1ccccc1N1CCN(C(=O)C(C)NC(=O)c2ccco2)CC1 (centres undefined)	none
CS(=O)(=O)Nc1ccc2c(c1)[C@@H]1C[C@@H](CC(=O)NCc3cccc(F)c3)O[C@H](CO)[C@@H]1O2	none
Cc1cc2oc(=O)cc(Cn3ccnc3)c2cc1Cl	DENV2 CPE rescue 26.0
COc1ccc(NC(=O)N(C)C[C@@H]2Oc3c(NC(=O)Nc4ccc5c(c4)OCO5)cccc3C(=O)N([C@@H](C)CO)C[C@@H]2C)cc1	none (no result: E-sel inducer)
CO[C@@H]1CN(C)C(=O)c2ccc(NC(=O)c3ccc(F)cc3)cc2OC[C@H](C)N(C)C[C@@H]1C	none
O=C(COc1ccccc1)NCC(=O)N/N=C/c1ccc(Br)cc1	DENV2 CPE rescue 70.0
O=C1C=C(c2cc(Cl)cc(Cl)c2)C[C@@H](c2ccc3c(c2)OCO3)C1	DENV2 CPE rescue 28
COC1CCN(Cc2c(C(=O)N3C[C@@H](C)O[C@@H](C)C3)nc3ccc(Cl)cn23)CC1	none
C[C@@H]1CCCCO[C@@H](CN(C)C(=O)Nc2ccc3c(c2)OCO3)[C@@H](C)CN([C@H](C)CO)C(=O)c2cc(NS(=O)(=O)c3ccc(Cl)cc3)ccc2O1	none (no result: Statin myotox sup)
CCC(C)NC(=O)CN1C(=O)NC2NC(=O)NC21 (centres undefined)	none
O=S(=O)(Nc1cccc(-n2cnnn2)c1)c1cccc(Cl)c1	DENV2 CPE rescue 59.3 (no result: E-sel inducer, Statin myotox sup)
C[C@@H]1CN([C@@H](C)CO)C(=O)c2cc(NS(=O)(=O)c3ccc(F)cc3)ccc2O[C@@H]1CN(C)C(=O)Nc1ccccc1	DENV2 CPE rescue 36.2
CC(C)c1ccc(NC(=O)COc2ccc(S(=O)(=O)N3CCOCC3)cc2)cc1	none (no result: DENV2 CPE rescue, E-sel inducer)
CCCNC(=O)Nc1ccc2c(c1)C(=O)N(C)C[C@H](OC)[C@H](C)CN(Cc1cncnc1)[C@H](C)CO2	DENV2 CPE rescue 53
CO[C@H]1CC[C@@H]2CCOc3ccc(C#N)cc3C(=O)N(C)C[C@@H](OC)[C@H](C)C(=O)N(C)C[C@@H]1O2	none
C[C@H](CO)N1C[C@H](C)[C@H](CN(C)Cc2ccc(-c3ccccc3)cc2)Oc2ccc(NC(=O)Nc3ccc4c(c3)OCO4)cc2C1=O	DENV2 CPE rescue 24.3 (no result: Statin myotox sup)
CO[C@H]1CN(C)C(=O)c2ccc(NC(=O)C3CC3)cc2OC[C@H](C)N(CC2CC2)C[C@@H]1C	none
COc1cccc(-c2ccc([C@@H]3[C@H]4CN(CC5CC5)CCCCN4[C@H]3CO)cc2)c1	DENV2 CPE rescue 58
Cn1c(C(=O)NCCC2=CCCCC2)cc2c(=O)n3ccccc3nc21	none (no result: DENV2 CPE rescue, E-sel inducer)
C[C@H](CO)N1C[C@H](C)[C@@H](CN(C)C(=O)Nc2ccccc2)Oc2ccc(NS(=O)(=O)c3ccc(F)cc3)cc2C1=O	none
Cn1c(SCc2nc(-c3ccccc3)no2)nnc1-c1cccs1	none (no result: DENV2 CPE rescue, E-sel inducer)
NC(=O)C1CCN(c2nc(-c3ccccc3F)cs2)CC1	none
O=C1OCC/C1=C\c1ccc2c(c1)OCO2	none
C[C@H](CO)N1C[C@H](C)[C@H](CN(C)Cc2ccc(C(=O)O)cc2)Oc2ccc(NC(=O)Cc3cn(C)c4ccccc34)cc2C1=O	DENV2 CPE rescue 70.3
CCCCCCCCCCCCCCCC[n+]1cccc2ccccc21	none (no result: E-sel inducer, Statin myotox sup)
C[C@@H]1CN([C@H](C)CO)C(=O)Cc2cc(NC(=O)Cn3cnnn3)ccc2O[C@H]1CN(C)S(=O)(=O)c1ccccc1	none
CN(C)C(=O)c1cccc(-c2ccc([C@@H]3[C@@H](CO)N4CCCCN(CCC(F)(F)F)C[C@H]34)cc2)c1	none (no result: Statin myotox sup)
O=C(NC1CCCCC1)[C@H]1[C@H](CO)[C@H]2Cn3c(cccc3=O)[C@H]2N1CC1CCCC1	none (no result: Statin myotox sup)
